Assay results as given in ChEMBL document CHEMBL1152481, “Synthesis of 2-(4-substitutedmethylpiperazin-1-yl)-N-(3,4-dihydro-3-oxo-2H-benzo[b][1,4]oxazin-7-yl)acetamides and their positive inotropic evaluation” (2009).
The source made the active and inactive calls. The rule behind the calls is not given here.

How the values were obtained:
Oryctolagus cuniculus [1] = species on record: Oryctolagus cuniculus; experiment: Negative inotropic activity in perfused rabbit left atrium assessed as stroke volume at 10 uM; assay type: functional, tissue-based; settings: Cardiac atrium
Outline: (§1)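 Field-stimulated at a fixed 1.5 Hz, 60 min stabilization. Single dose, DMSO-dissolved and buffer-diluted, applied after a control circulation; 12-min circulations. Stroke volume read from the cannula water column at end diastole every 2 min, reported as mean % increase.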

[2] = Chronotropic effect in perfused rabbit left atrium assessed as heart rate at 10 uM by electrocardiogram analysis (Rvb= 152.20 +/- 0.42 Hz); assay type: functional, Oryctolagus cuniculus, Cardiac atrium
[3] = Positive inotropic activity in perfused rabbit left atrium assessed as increase in stroke volume at 10 uM; assay type: functional, Oryctolagus cuniculus, Cardiac atrium; outline: as §1
Oryctolagus cuniculus [4] = species on record: Oryctolagus cuniculus; experiment: Positive inotropic activity in perfused rabbit left atrium assessed as increase in stroke volume at 10 uM/L; assay type: functional, tissue-based; settings: Cardiac atrium, TDE = time-dependent effect; outline: as §1
[5] = Chronotropic effect in perfused rabbit left atrium assessed as heart rate at 10 uM by electrocardiogram analysis (Rvb= 146.80 +/- 0.09 Hz); assay type: functional, Oryctolagus cuniculus, Cardiac atrium

Row | Structure (SMILES) | Activity (Oryctolagus cuniculus [1]) | Activity [3] [%] | other results
1 | COc1ccc(CN2CCN(CC(=O)Nc3ccc4c(c3)OCC(=O)N4)CC2)cc1 | Active |  | 
2 | Cc1ccc(CN2CCN(CC(=O)Nc3ccc4c(c3)OCC(=O)N4)CC2)cc1 |  | 5.09 | Activity [2]: 142.2 Hz; Activity (Oryctolagus cuniculus [4]): tde
3 | Cc1ccc(COc2ccc3cc(CN4CCN(CC(=O)Nc5ccc6c(c5)OCC(=O)N6)CC4)ccc3c2)cc1 | Active |  | 
4 | O=C(CN1CCN(Cc2ccccc2F)CC1)Nc1ccc2c(c1)OCC(=O)N2 |  | 4.29 | Activity (Oryctolagus cuniculus [4]): tde; Activity [5]: 139.1 Hz
5 | Cc1[nH]c(=O)c(C#N)cc1-c1ccncc1 [MILRINONE] |  | 1.67 | 
6 | O=C(CN1CCN(Cc2ccc3cc(OCc4ccccc4)ccc3c2)CC1)Nc1ccc2c(c1)OCC(=O)N2 | Active |  | 
7 | O=C(CN1CCN(Cc2ccc3cc(OCc4cccc(Cl)c4)ccc3c2)CC1)Nc1ccc2c(c1)OCC(=O)N2 | Active |  | 
8 | O=C(CN1CCN(Cc2c(Cl)cccc2Cl)CC1)Nc1ccc2c(c1)OCC(=O)N2 | Active |  | 
9 | O=C(CN1CCN(Cc2ccccc2)CC1)Nc1ccc2c(c1)OCC(=O)N2 | Active |  | 
10 | COc1cccc(CN2CCN(CC(=O)Nc3ccc4c(c3)OCC(=O)N4)CC2)c1 |  | 3.23 | 
11 | O=C(CN1CCN(Cc2cccc(Cl)c2)CC1)Nc1ccc2c(c1)OCC(=O)N2 | Active |  | 
12 | O=C(CN1CCN(Cc2ccc3c(c2)OCO3)CC1)Nc1ccc2c(c1)OCC(=O)N2 | Active |  | 
13 | COc1ccc(COc2ccc3cc(CN4CCN(CC(=O)Nc5ccc6c(c5)OCC(=O)N6)CC4)ccc3c2)cc1 | Active |  | 
14 | O=C(CN1CCN(Cc2ccc(F)cc2)CC1)Nc1ccc2c(c1)OCC(=O)N2 | Active |  | 
15 | O=C(CN1CCN(Cc2ccccc2Br)CC1)Nc1ccc2c(c1)OCC(=O)N2 |  | 1.43 | 
16 | O=C(CN1CCN(Cc2ccc(Cl)cc2)CC1)Nc1ccc2c(c1)OCC(=O)N2 | Active |  | 
